Rows were chosen to be rich in hits. Some 0.99% of all compounds tested hit in one or more screens of this group.
MT1-MMP act inh – inhibitors of human MT1-MMP activation; P50281; HT1080 RFP-PRO-GFP cells, GFP/RFP ratio fluorescence, overnight; percent of plate control window, DMSO zero; GFP/RFP ratio change, % at 20 µM; 360,000 compounds, 0.061% hits;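 active = GFP/RFP ratio change of at least 30% with cell ATP level not reduced by more than half and red fluorescence within 50% of control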
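Assay system: HT1080 cells carrying an RFP-PRO-GFP reporter | Dosing: Single dose of 20 µM compound, 1% DMSO final | Incubation: Cells overnight before dosing, compound overnight, 37 °C, 5% CO2 | Evaluation: GFP/RFP fluorescence ratio | Control set: DMSO and RFP-L50D-GFP cell wells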
SKN-1 block – blocks SKN-1 activity in C. elegans | C. elegans VP596 Pgst-4::GFP/RFP ratio, acrylamide-induced, 24 h | inhibition, % at 21.8 µM | 360,000 compounds, 0.49% hits;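 active = interference check ratio from 0.5 to 1.5 plus GFP to RFP signal ratio inhibition reaching or exceeding a fixed threshold, cut at about 30% in these data, passing the limit was not always enough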
TLR9-MyD88 inh – TLR9-MyD88 interaction inhibition. CHO BLA complementation TLR9-MyD88, CCF4 FRET ratio. inhibition, % at 4.98 µM. 340,000 compounds, 0.21% hits;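 active = inhibition above the mean over all tested compounds plus 3 SD, cut at about 21% in these data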;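 also: 0% = DMSO only wells and 100% = clavulanate BLA inhibitor control wells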
TLR4 MyD88 comp – blocks binding of human TLR4 to MyD88 | inhibition, % at 8.4 µM | O00206+Q99836 | HeLa CL3-4 TLR4/MyD88 BLA complementation, FRET ratio | 200,000 compounds, 0.18% hits; in the data active = inhibition above about 25%;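 also: 0% = vehicle and 100% = reference inhibitor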
Target sequence (O00206 whole entry, looked up): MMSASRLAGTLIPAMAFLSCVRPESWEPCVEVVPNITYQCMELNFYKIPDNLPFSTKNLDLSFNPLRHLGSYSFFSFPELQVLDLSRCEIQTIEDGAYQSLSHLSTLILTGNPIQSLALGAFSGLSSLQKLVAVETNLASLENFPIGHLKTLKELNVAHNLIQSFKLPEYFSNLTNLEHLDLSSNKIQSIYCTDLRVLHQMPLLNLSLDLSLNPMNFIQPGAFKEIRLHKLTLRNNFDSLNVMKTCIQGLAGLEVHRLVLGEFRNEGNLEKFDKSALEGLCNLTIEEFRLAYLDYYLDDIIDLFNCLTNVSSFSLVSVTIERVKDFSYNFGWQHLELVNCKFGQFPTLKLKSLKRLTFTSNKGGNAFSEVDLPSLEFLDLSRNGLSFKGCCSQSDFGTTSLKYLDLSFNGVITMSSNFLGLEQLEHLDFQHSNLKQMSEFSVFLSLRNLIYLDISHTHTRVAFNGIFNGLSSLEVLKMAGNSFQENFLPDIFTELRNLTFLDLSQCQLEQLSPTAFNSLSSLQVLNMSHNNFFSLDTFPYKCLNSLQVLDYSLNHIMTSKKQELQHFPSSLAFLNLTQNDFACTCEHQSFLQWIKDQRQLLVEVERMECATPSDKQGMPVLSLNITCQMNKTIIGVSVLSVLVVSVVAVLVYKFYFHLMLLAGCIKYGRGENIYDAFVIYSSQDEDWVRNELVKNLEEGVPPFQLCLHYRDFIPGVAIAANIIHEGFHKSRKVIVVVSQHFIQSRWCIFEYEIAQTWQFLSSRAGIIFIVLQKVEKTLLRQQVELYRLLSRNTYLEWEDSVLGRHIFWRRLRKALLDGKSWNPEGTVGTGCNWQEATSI
Target sequence (Q99836 whole entry, looked up): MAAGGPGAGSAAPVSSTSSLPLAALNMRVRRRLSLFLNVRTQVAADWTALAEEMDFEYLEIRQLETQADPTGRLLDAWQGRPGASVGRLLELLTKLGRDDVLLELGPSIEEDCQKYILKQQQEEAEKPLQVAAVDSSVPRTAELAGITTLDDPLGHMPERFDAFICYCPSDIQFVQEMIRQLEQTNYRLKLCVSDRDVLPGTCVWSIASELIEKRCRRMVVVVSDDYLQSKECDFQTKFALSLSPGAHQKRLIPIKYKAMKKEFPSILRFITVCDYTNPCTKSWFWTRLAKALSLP
NOD2 RIPK2 PPI – inhibitors of human NOD2-RIPK2 interaction. 360,000 compounds, 0.38% hits. CHO BLA complementation NOD2-RIPK2, CCF4 ratio. inhibition, % at 4.98 µM. AID 624267. O43353; in the data active = inhibition above about 21%;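 also: 0% = vehicle only and 100% = reference blocker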
NOD2-RIPK2 conf – NOD2-RIPK2 interaction inhibition confirmed | shares compounds with NOD2 RIPK2 PPI | CHO cells, NOD2-RIPK2 BLA complementation, CCF4 FRET | inhibition, % at 4.98 µM | 1,200 compounds, 70% hits | AID 624370;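 active = mean inhibition across replicates above a set limit taken from the earlier primary screen, cut at about 21% in these data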;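 also: 0% = DMSO-only wells and the high end = clavulanate BLA-blocked wells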
BLA counter – NOD2-RIPK2 counterscreen BLA reporter activity; shares compounds with NOD2 RIPK2 PPI; CHO BLA reporter, CCF4 FRET ratio; inhibition, % at 4.98 µM; 1,200 compounds, 57% hits;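 active = mean inhibition above the low-control mean inhibition plus three low-control SD, cut at about 11% in these data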;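 also: 0% = DMSO only wells and 100% = clavulanate high control wells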
The depositor's hits bear a star; . = no result given.

SMILES | MT1-MMP act inh | SKN-1 block | TLR9-MyD88 inh | TLR4 MyD88 comp | NOD2 RIPK2 PPI | NOD2-RIPK2 conf | BLA counter
COc1ccc(/C=C/C(=O)c2cc(F)ccc2OC(=O)c2ccc(OC)c(OC)c2)cc1OC | -3.9 | -2.6 | -6.6 | -7.4 | 3.1 | . | .
CCc1ccc(C(=O)Cn2ncc(Cl)c(Cl)c2=O)cc1 | -11.7 | -6.3 | 19.3 | 12.4 | 34.3* | 39.9* | 8.7
COc1ccc(N2CCN(c3cnc4ccccc4n3)CC2)cc1 | 1.6 | 3.0 | 12.6 | -13.3 | 2.9 | . | .
O=C(OCC(=O)N1CCN(c2ccccc2)CC1)c1cc(F)c(F)cc1Cl | -4.5 | -0.1 | -6.9 | . | 21.2* | -13.5 | -4.0
O=C(CN1CCN(c2cnn(-c3ccccc3)c(=O)c2Cl)CC1)NC1CCS(=O)(=O)C1 (stereo not drawn) | 2.7 | 6.8 | -7.0 | . | -5.8 | . | .
CN(C)S(=O)(=O)c1ccc(Cl)c(NC(=O)COC(=O)CCC2CCCCC2)c1 | 3.3 | -2.2 | -11.8 | . | 4.5 | . | .
CCCc1cc(=O)[nH]c(SCC(=O)Nc2ccc([N+](=O)[O-])cc2C#N)n1 | 10.4 | -10.5 | -1.4 | . | 0.9 | . | .
CC(=O)Nc1ccc(S(=O)(=O)N2c3ccccc3C(C)=CC2(C)C)cc1 | 1.7 | -5.8 | 3.8 | -5.7 | 23.2* | 22.2* | -4.6
CC(C)(C=O)C1=CC(=O)c2ccccc2C1=O | -43.3 | -3.0 | 14.4 | -9.0 | 22.5* | 85.9* | 3.8
O=C(NCc1ccccc1)C(CCc1ccccc1)n1c(=O)c(-c2ccccc2)nc2ccccc21 (stereo not drawn) | -16.6 | -2.8 | . | . | 28.9* | 6.3 | 1.1
CN(C(=O)COC(=O)CCC1CCCCC1)c1c(N)n(Cc2ccccc2)c(=O)[nH]c1=O | 1.5 | 11.3 | -1.5 | . | 4.6 | . | .
CCN(CC)c1nc2ccccc2nc1C(C#N)C(=O)NCCCOC (stereo not drawn) | -2.1 | 10.2 | 13.0 | -4.5 | 7.1 | . | .
CCN(C)C1CN(Cc2cn(Cc3ccc(C(F)(F)F)cc3)nn2)S(=O)(=O)C1 (stereo not drawn) | 2.9 | 0.6 | . | . | -8.4 | . | .
Cc1cccc(C)c1NC(=O)C(c1ccccc1)n1c(=O)c(-c2cc3ccccc3[nH]2)nc2ccccc21 (stereo not drawn) | -3.1 | 7.2 | . | . | 46.6* | 45.3* | 67.7*
CC(=O)Nc1ccc(NC(=O)C(C)OC(=O)/C(C#N)=C/c2ccc(N(C)C)cc2)cc1 (stereo not drawn) | -48.6 | 57.2 | -7.3 | . | 0.6 | . | .
O=C(N=C1N=C2C=CC=CN2Cc2ccccc21)c1ccc(S(=O)(=O)N2CCCC2)cc1 | 1.2 | 1.9 | -6.8 | . | 3.4 | . | .
O=C(CN1C(=O)c2ccccc2S1(=O)=O)NCCSCc1cccc(Cl)c1 | 1.6 | -3.0 | 4.1 | . | 28.7* | 1.6 | -0.5
COc1ccccc1C=NN=Cc1ccccc1O | 6.9 | 2.5 | -11.0 | . | -0.3 | . | .
O=C(Cn1sc2ccccc2c1=O)Nc1ccc(F)cc1 | 3.0 | -1.1 | 10.6 | . | 24.8* | 25.2* | 1.2
CCOc1ccc(CCNC(=O)COC(=O)c2ccc[nH]c2=O)cc1OCC | -0.2 | -8.1 | 6.6 | . | -4.6 | . | .
Cc1cccc(C)c1NC(=O)C(c1ccc(C#N)cc1)n1c(=O)c(-c2cc3ccccc3[nH]2)nc2ccccc21 (stereo not drawn) | -17.6 | 2.0 | . | . | 58.1* | 54.8* | 73.5*
CCOC(=O)c1cc([N+](=O)[O-])cc([N+](=O)[O-])c1Sc1ncnc2nc[nH]c12 | 27.6 | -6.5 | 5.2 | . | 39.3* | 67.4* | -15.1
O=S(=O)(/N=S1\CC=CCN1S(=O)(=O)c1ccccc1)c1ccccc1 (stereo not drawn) | 0.2 | -7.9 | 10.8 | . | 25.2* | -10.4 | -17.1
Cc1ccccc1CS(=O)(=O)c1nnc([C@H](Cc2ccccc2)NC(=O)OC(C)(C)C)o1 | 13.5 | -4.5 | 11.8 | 7.7 | 57.1* | 50.3* | 1.9
O=C(Nc1ccc2ccccc2c1)C(c1ccccc1)n1c(=O)c(-c2cc3ccccc3[nH]2)nc2ccccc21 (stereo not drawn) | -5.0 | 4.7 | . | . | 46.8* | 41.6* | 66.2*
SMILES | MT1-MMP act inh | SKN-1 block | TLR9-MyD88 inh | TLR4 MyD88 comp | NOD2 RIPK2 PPI | NOD2-RIPK2 conf | BLA counter
O=C(NCC(O)c1ccccc1)c1ccc(Cl)c(S(=O)(=O)N2CCCC2)c1 (stereo not drawn) | 11.3 | 15.7 | -4.0 | . | -1.8 | . | .
C=CC(=O)N1C/C(=C/c2ccccc2)C(=O)/C(=C\c2ccccc2)C1 | 1.6 | 8.4 | -4.5 | . | 45.2* | 43.5* | 5.7
O=C(OCC(=O)N1CCN(c2ccccc2)CC1)C1CCCN1S(=O)(=O)c1ccc(Cl)cc1 (stereo not drawn) | 8.0 | 13.7 | -0.4 | . | -14.6 | . | .
CN1OC[C@@H]2CN(S(=O)(=O)c3ccccc3)[C@H](c3cccc(Br)c3)C[C@@H]21 | 1.8 | 10.7 | -8.7 | . | -9.9 | . | .
COc1ccc(/C=C/C(=O)c2cc(F)ccc2OC(=O)c2ccccc2OC)cc1OC | 21.9 | 4.9 | 3.7 | 12.7 | 22.0* | 22.4* | 1.1
Cc1ccc(OCCC(=O)NNC(=O)c2ccccc2F)cc1 | -3.8 | -0.8 | 2.8 | . | 2.0 | . | .
Cc1cccc(C)c1NC(=O)C(c1ccncc1)n1c(=O)c(-c2cc3ccccc3[nH]2)nc2ccccc21 (stereo not drawn) | -14.3 | -6.6 | . | . | 47.1* | 44.1* | 63.4*
c1ccc(NCc2cccnc2)cc1 | 2.1 | -0.5 | 4.5 | -21.2 | -13.8 | . | .
COc1ccc(C2=NNC(=O)C2(C)Br)cc1 (stereo not drawn) | 6.2 | -6.5 | -6.9 | . | -5.3 | . | .
O=C(Cn1ncc(Cl)c(Cl)c1=O)N1CCN(Cc2ccccc2)CC1 | -11.4 | 7.0 | 10.2 | 24.4 | 17.8 | . | .
O=C(NCc1ccc2c(c1)OCO2)c1nc(S(=O)(=O)Cc2ccccc2F)ncc1Cl | 3.1 | 17.3 | 14.2 | . | 79.3* | 54.9* | 14.3*
O=C(Nc1nc(-c2ccc(S(=O)(=O)N3CCCCCC3)cc2)cs1)c1cccs1 | . | 0.6 | -2.0 | -0.2 | -28.9 | . | .
O=C(CC(=O)N/N=C/c1ccc(C(=O)O)cc1)NCCc1ccccc1 | 2.2 | -2.6 | -0.2 | . | 2.3 | . | .
O=C1OCCN1C(=O)[C@H]1[C@H](c2ccc(F)cc2)C(c2cccc(Cl)c2)=NN1c1ccccc1 | 2.6 | 6.2 | -5.1 | . | 28.1* | 16.9 | 44.2*
O=C(C1CC(=O)N(c2ccccc2)C1)N1CCN(c2ccccc2F)CC1 (stereo not drawn) | 0.7 | -0.3 | -3.4 | . | -4.6 | . | .
Cc1cc(C)n(-c2ccc(NC(=O)C3CCCCN3C(=O)c3sccc3C)cc2)n1 (stereo not drawn) | 2.3 | -14.7 | -1.6 | . | -1.2 | . | .
CCOc1ccc(C(=O)/C=C/c2cn(CN3CCN(C)CC3)c3ccccc23)cc1 | 2.4 | 29.0 | 16.1 | 14.8 | 26.1* | 23.7* | 36.7*
COc1ccccc1Cc1c(-c2ccco2)nc2c(C)cc(Br)cn12 | -4.9 | 2.2 | . | . | 24.6* | 1.4 | -5.3
COc1ccc(-n2nc(C#N)c(Cl)cc2=O)cc1 | 2.6 | -4.0 | . | 17.3 | 49.0* | 56.0* | 8.0
CC(C)(C)[C@H]1COC(=O)CC/C=C\C[C@@H](CC(=O)N(CCO)Cc2ccccc2)C(=O)N1 | 6.0 | 11.4 | -9.5 | . | -9.5 | . | .
O=C(Nc1ccc(OC(F)F)cc1)c1ncc(Cl)c(Cl)c1Cl | 0.4 | -8.5 | -1.1 | -3.6 | -5.0 | . | .
CCOc1ccc(/C=C(\C(=O)O)c2ccc(S(=O)(=O)N3CCCCC3)s2)cc1OC | -0.4 | 12.3 | -4.1 | . | -2.4 | . | .
